# Calls of active or inactive are those of the source. The rule behind the calls is not given here.
# Assays:
# [1] = biological target: Mitogen-activated protein kinase 14 (Homo sapiens, UniProt Q16539); assay: Inhibition of recombinant human p38alpha expressed in Escherichia coli
# How it was run: (§1)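 IC50 determination against ALK5 (human GST-fusion, Sf9 baculovirus) and p38α (untagged human, E. coli); values averaged from three independent experiments run in triplicate.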
# TGF-beta receptor type-1 = biological target: T1, TGF-beta receptor type-1 (Homo sapiens, UniProt P36897); assay: Inhibition of recombinant GST-tagged human ALK5 expressed in baculovirus infected Sf9 insect cells; how it was run: as §1
# T1 sequence (P36897 whole entry): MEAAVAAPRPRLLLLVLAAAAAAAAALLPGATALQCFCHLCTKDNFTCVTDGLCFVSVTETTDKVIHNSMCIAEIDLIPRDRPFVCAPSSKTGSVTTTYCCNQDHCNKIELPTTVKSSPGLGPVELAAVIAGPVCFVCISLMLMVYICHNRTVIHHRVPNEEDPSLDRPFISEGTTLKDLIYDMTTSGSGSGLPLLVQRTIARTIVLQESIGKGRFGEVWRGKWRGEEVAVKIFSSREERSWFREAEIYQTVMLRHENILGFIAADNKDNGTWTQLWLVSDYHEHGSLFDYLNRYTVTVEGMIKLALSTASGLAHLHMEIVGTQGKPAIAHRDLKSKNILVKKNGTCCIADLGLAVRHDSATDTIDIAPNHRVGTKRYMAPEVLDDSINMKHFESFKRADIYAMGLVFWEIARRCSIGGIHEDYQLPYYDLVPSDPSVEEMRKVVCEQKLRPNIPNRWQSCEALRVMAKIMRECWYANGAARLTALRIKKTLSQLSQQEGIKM
# [2] = biological target: Hypoxia-inducible factor 1-alpha (Homo sapiens) (UniProt Q16665); assay: Inhibition of HIF1alpha transcriptional activity in hypoxia-induced human HCT116 cells co-transfected with luciferase reporter plasmid containing six copies of HREs and pRL-CMV plasmid by luciferase reporter gene assay; type: cell-based; conditions: HCT-116
# How it was run: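 HCT116 transiently co-transfected with pGL3-HRE-luciferase and pRL-CMV; after 24 h, incubated under hypoxia with graded concentrations; luciferase activity read; mean ± SD, three independent experiments.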
# HCT-116 [3] = assay: Inhibition of hypoxia-induced HIF1alpha protein expression in human HCT116 cells incubated for 12 hrs under hypoxic condition by Western blot analysis; type: functional, cell-based
# How it was run: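 HCT116 held under normoxia or hypoxia 12 h with graded concentrations; nuclear extracts probed for HIF-1α by Western blot, Topo-I as loading control.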
# HCT-116 [4] = assay: Induction of apoptosis in human HCT116 cells assessed as early apoptotic cells at 50 uM after 12 hrs by Annexin-V/PI-staining based flow cytometric analysis (reference value: 1%); type: functional
# HCT-116 [5] = assay: Induction of apoptosis in human HCT116 cells assessed as late apoptotic cells at 50 uM preincubated for 12 hrs followed by TNF stimulation and measured after 24 hrs by Annexin-V/PI-staining based flow cytometric analysis (reference value: 1.4%); type: functional
# HCT-116 [6] = assay: Induction of apoptosis in human HCT116 cells assessed as necrotic cells at 50 uM preincubated for 12 hrs followed by TNF stimulation and measured after 24 hrs by Annexin-V/PI-staining based flow cytometric analysis (reference value: 3.6%); type: functional
# HCT-116 [7] = assay: Induction of apoptosis in human HCT116 cells assessed as PARP cleavage at 50 uM preincubated for 12 hrs followed by TNF-stimulation and measured after 24 hrs by Western blot analysis; type: functional, cell-based
# How it was run: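 HCT116 pretreated 12 h with 50 μM, then TNF (10 ng/mL) 24 h; whole cell extracts blotted for cleaved caspase-8, cleaved caspase-3, cleaved PARP, tubulin.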
# HCT-116 [8] = assay: Down regulation of TNF-induced VEGF mRNA expression in human HCT116 cells at 50 uM pretreated for 12 hrs followed by TNF stimulation and measured after 12 hrs by Western blot analysis; type: functional, cell-based; conditions: in the assay text read “RT-PCR analysis” for “Western blot analysis”
# How it was run: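 HCT116 preincubated 12 h with graded concentrations, then TNF 10 ng/mL for a further 12 h; ICAM-1, VEGF, MMP-9 transcripts measured by RT-PCR, GAPDH for equal RNA loading.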
# HCT-116 [9] = assay: Antiproliferative activity against human HCT116 cells assessed as reduction in TNF-induced number of Edu positive cells at 50 uM pretreated for 12 hrs followed by TNF stimulation and measured after 30 mins by Edu-incorporation based fluorescence microscopic analysis; type: functional, cell-based
# How it was run: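 HCT116 cells pretreated 12 h (50 μM), then TNF 10 ng/ml for 30 min; EdU-labelled proliferating cells examined by fluorescence microscopy; mean ± SD of three independent experiments.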
# HCT-116 [10] = assay: Inhibition of colony formation in TNF-induced human HCT116 cells pretreated with compound for 12 hrs before TNF stimulation for 30 mins and followed by replacement of fresh medium incubated for 10 days by crystal violet staining based analysis; type: functional, cell-based
# How it was run: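 HCT116 treated 12 h (10, 30, 50 μM), then TNF 10 ng/ml 30 min; medium replaced, growth continued 10 days; crystal violet staining; mean ± SD of three independent experiments.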
# Chain of Mitogen-activated protein kinase 14 (Q16539 whole entry, the tested form may be a part): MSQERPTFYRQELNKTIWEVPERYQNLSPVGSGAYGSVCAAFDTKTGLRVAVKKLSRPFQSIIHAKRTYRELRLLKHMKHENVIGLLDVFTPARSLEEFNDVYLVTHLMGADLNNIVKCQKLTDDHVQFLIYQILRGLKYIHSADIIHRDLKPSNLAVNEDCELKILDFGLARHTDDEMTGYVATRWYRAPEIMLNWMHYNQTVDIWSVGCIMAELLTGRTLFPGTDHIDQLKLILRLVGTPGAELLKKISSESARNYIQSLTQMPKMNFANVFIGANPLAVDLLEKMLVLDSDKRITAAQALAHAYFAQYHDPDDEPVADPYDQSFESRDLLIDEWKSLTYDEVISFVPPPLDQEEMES
# Chain of Hypoxia-inducible factor 1-alpha (Homo sapiens) (Q16665 whole entry, looked up): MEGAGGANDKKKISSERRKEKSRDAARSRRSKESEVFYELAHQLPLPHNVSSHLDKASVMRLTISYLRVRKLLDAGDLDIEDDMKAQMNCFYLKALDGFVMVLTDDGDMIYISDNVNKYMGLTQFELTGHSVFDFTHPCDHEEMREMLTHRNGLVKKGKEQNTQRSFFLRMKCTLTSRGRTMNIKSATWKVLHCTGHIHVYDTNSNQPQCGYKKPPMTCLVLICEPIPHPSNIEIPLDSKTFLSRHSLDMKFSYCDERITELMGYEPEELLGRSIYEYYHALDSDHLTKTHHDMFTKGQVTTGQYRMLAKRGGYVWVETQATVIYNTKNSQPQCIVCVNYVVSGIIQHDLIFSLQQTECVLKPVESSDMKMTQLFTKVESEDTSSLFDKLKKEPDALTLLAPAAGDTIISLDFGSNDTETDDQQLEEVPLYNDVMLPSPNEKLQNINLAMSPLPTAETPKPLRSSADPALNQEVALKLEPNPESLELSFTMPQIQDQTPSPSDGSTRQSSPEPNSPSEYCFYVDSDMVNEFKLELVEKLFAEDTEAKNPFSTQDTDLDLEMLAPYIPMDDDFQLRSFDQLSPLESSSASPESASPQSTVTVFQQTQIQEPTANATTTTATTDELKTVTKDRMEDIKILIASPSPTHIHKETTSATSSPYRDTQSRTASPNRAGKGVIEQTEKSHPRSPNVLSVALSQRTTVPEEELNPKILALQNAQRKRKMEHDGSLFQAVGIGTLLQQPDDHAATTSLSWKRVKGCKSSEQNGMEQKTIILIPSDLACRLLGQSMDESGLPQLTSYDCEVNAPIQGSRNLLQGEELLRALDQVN
structure (smiles),measurement,setting,value
Cc1cccc(-c2nn(CC(=S)Nc3cccc(C#N)c3)cc2-c2ccnc3ccccc23)n1,IC50,[1],104 nM
same,IC50,TGF-beta receptor type-1,69 nM
same,inhibition,[2],Dose-dependent effect
same,inhibition,HCT-116 [3],Dose-dependent effect
same,Activity,HCT-116 [4],3.1%
same,Activity,HCT-116 [5],3.6%
same,Activity,HCT-116 [6],5.4%
same,Activity,HCT-116 [7],Active
same,Activity,HCT-116 [8],Active
same,Activity,HCT-116 [9],Active
same,inhibition,HCT-116 [10],Dose-dependent effect

# — ChEMBL document CHEMBL4613227, “Synthesis and evaluation of the HIF-1α inhibitory activity of 3(5)-substituted-4-(quinolin-4-yl)- and 4-(2-phenylpyridin-4-yl)pyrazoles as inhibitors of ALK5” (Bioorg Med Chem Lett, 2020)
